Laboratory results published in ChEMBL document CHEMBL1144100, “Homo- and nor-plakotenin, new carboxylic acids from the Palauan sponge Plakortis lita” (1999).
Active and inactive are the calls of the source. No cut-off for these calls is given here.

Columns and labels:
[1] = Antiproliferative activity against rheumatoid synovial fibroblasts assessed as inhibition of PDGF-BB-induced DNA synthesis at 0.1 ug/mL treated 15 mins before PDGF-BB challenge by [3H]thymidine incorporation assay; assay type: functional
Summary of the method: (§1)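 Rheumatoid synovial fibroblasts plated at 1.2 × 10^4 cells/well in EMEM with 10% heat-inactivated FBS and penstrep, allowed to adhere 6 h at 37 °C, 5% CO2. Then serum-arrested 24 h in 0.2% FBS. Compounds added in DMSO (0.5% final) for 15 min at room temperature, then 1 nM PDGF-BB in 10% FBS medium for 24 h. Pulsed with 0.5 µCi/well [3H]-thymidine for 24 h, trypsin/EDTA-detached, harvested, scintillation counted versus controls.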

[2] = Antiproliferative activity against rheumatoid synovial fibroblasts assessed as inhibition of PDGF-BB-induced DNA synthesis at 1 ug/mL treated 15 mins before PDGF-BB challenge by [3H]thymidine incorporation assay; assay type: functional; summary of the method: as §1

SMILES | Activity [1] | inhibition at 1 µg/mL [2] [%] | inhibition (INH) [2] [%]
CC[C@@]1(/C=C(\C)C(=O)O)[C@H]2[C@H](C(C)=C[C@H]1c1ccccc1)[C@H](C)C[C@H]2C | inactive |  | 
CC1=C[C@@H](c2ccccc2)[C@](C)(/C=C(\C)C(=O)O)[C@H]2[C@H]1[C@H](C)C[C@H]2C | inactive | 0 | 
CC[C@@]1(/C=C(\C)C(=O)[O-])[C@H]2[C@H](C(C)=C[C@H]1c1ccccc1)[C@H](C)C[C@H]2C.[Na+] [PLAKOTENIN SODIUM SALT] |  |  | 35.7
CCC1=C[C@@H](c2ccccc2)[C@@](/C=C(\C)C(=O)[O-])(CC)[C@H]2[C@H]1[C@H](C)C[C@H]2C.[Na+] |  |  | 27.8
CCC1=C[C@@H](c2ccccc2)[C@@](/C=C(\C)C(=O)O)(CC)[C@H]2[C@H]1[C@H](C)C[C@H]2C [listing 1 of 2 here] |  |  | 73.5
CC[C@@]1(/C=C(\C)C(=O)O)[C@H]2[C@H](C(C)=C[C@H]1c1ccccc1)[C@H](C)C[C@H]2C [PLAKOTENIN] |  |  | 76.8
CCC1=C[C@@H](c2ccccc2)[C@@](/C=C(\C)C(=O)O)(CC)[C@H]2[C@H]1[C@H](C)C[C@H]2C [listing 2 of 2 here] | inactive |  | 
